High-throughput results from PubChem.
Only some compounds are listed: those with a hit (about 2.2% of all), similar ones and a draw of the others.
APJ antag = antagonists of human APJ apelin receptor. AID 2521. P35414. CHO-K1 APJ beta-arrestin complementation, luminescence. actives 0.32% (n = 330,000). inhibition, % at 20 µM;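 active = inhibition above about 40% at 20 µM, limit read from the data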;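 also: cells challenged with 10 nM apelin-13 agonist together with compound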
Target sequence (P35414 whole entry, looked up): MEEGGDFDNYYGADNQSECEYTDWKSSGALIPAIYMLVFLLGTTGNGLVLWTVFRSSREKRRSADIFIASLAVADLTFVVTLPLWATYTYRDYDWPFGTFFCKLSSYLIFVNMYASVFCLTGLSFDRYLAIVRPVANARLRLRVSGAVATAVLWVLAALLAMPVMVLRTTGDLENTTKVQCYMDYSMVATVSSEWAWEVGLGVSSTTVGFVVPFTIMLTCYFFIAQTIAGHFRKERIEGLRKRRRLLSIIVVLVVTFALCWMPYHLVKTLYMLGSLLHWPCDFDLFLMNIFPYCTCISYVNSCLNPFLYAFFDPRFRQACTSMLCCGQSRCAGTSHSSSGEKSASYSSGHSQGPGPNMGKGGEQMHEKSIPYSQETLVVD
CXCR6 inh = blocks human CXCR6 beta-arrestin recruitment; O00574; CHO-K1 PathHunter CXCR6 beta-arrestin, luminescence; inhibition, % at 20 µM; actives 0.36% (n = 360,000); in the data active = inhibition above about 34%, passing the limit was not always enough;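 also: antagonist mode with CXCL16 agonist at 10 nM final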
EBI2 antag = antagonists of human EBI2 receptor. inhibition, % at 5 µM. P32249. actives 0.81% (n = 360,000). EBI2 beta-arrestin recruitment, luminescence, 7a,25-OHC stimulated; in the data active = inhibition above about 38%;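 also: enzyme fragment complementation signal reports receptor beta-arrestin coupling in cells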
CCR6 antag = blocks CCL20-driven beta-arrestin recruitment at human CCR6 | CHO-K1 CCR6 PathHunter beta-arrestin, luminescence, CCL20-stimulated | P51684 | inhibition, % at 20 µM | actives 0.49% (n = 340,000);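 active = compounds whose inhibition of the agonist-driven luminescence signal at 20 µM reaches about 50%, limit read from the data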;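 also: cells stimulated with CCL20 at 14 nM final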
HTR2A ag = agonists of mouse serotonin 5-HT2A receptor (HTR2A); actives 0.66% (n = 360,000); activation, % at 7.6 µM; CHO-K1 mHTR2A beta-arrestin complementation, luminescence; percent of 30 µM serotonin response;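 active = activation above a run cutoff, the mean activation of all tested compounds plus 3 SD, cut at about 14% in these data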
APJ agonist = APJ receptor agonism; P35414; CHO-K1 APJ PathHunter beta-arrestin, luminescence; 0% DMSO wells, 100% apelin; activation, % at 20 µM; actives 0.11% (n = 330,000); AID 2520;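 active = activation more than six SD over the plate average, tested at 20 µM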
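Material: CHO-K1 APJ beta-arrestin complementation cell line; Input: cell density 1000 per well; Incubation: compound stimulation 90 min at 25 °C, detection 60 min; Signal: luminescence from split beta-galactosidase complementation, Galacton Star/Emerald II substrate; Controls: DMSO-only wells as negative, 10 nM Apelin-13 as positive control.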
Numbers stand for hits; n = inactive; x = not tested or not shown.

SMILES | APJ antag | CXCR6 inh | EBI2 antag | CCR6 antag | HTR2A ag | APJ agonist
CCCCCCCC/C=C\CCCCCCCC(=O)NCCO | n | n | n | n | n | n
O=C(COC(=O)c1cnccn1)c1ccc2ccccc2c1 | n | n | n | n | n | n
CCOc1ccc(C(=O)CCc2nc3ccccc3s2)cc1 | n | n | n | n | 21 | n
COc1cccc(/C=N/Nc2nc(Nc3ccccc3)nc(-n3nc(C)cc3C)n2)c1O | n | 57.0 | 65.6 | 67.4 | n | n
CCCCCCCCN1C(=O)[C@H](CC(=O)NCCCOCCCC)C[C@@]2(C(=O)OC)CC(C)(C)CC=C12 | x | x | n | x | n | x
O=C(Cn1sc2ccccc2c1=O)NC12CC3CC(CC(C3)C1)C2 | n | 40.6 | n | n | n | n
C/C=C(/CCC1NCCc2c1[nH]c1ccccc21)[Si](C)(C)C (centres undefined) | x | n | n | 51.3 | n | x
CCC(=O)N1CCCC(C)(C(=O)Nc2ccc3scnc3c2)C1 (centres undefined) | x | n | n | x | n | x
O=c1nc2cccc3c2=c(/c1=C(\O)c1ccccc1)c1ccccc1c3=O | n | n | n | 52.0 | n | n
COC(=O)[C@@]12C[C@@H](CC(=O)NCc3ccc(OC)c(OC)c3)C(=O)N(Cc3ccc4c(c3)OCO4)C1=CCC(C)(C)C2 | x | x | n | x | n | x
CC[C@@H](C(=O)[C@@H](C)[C@@H](O)[C@H](C)CCc1ccc(C)c(O)c1C(=O)O)[C@H]1O[C@](CC)([C@H]2CC[C@](O)(CC)[C@H](C)O2)C[C@@H]1C | n | n | n | n | 192.7 | n
COc1ccccc1-c1ccc2c(c1)C(C)(Cc1cc(Cl)ccc1C(F)(F)F)C(=O)N2 (centres undefined) | x | n | n | x | n | x
O=C(NCc1cccnc1)/C(=C\c1ccc(-c2ccc(Br)cc2)o1)S(=O)(=O)c1ccccc1 | n | n | 61.7 | n | n | n
O=C(NC1CCCCC1)C1c2ccccc2OCC(=O)N1Cc1ccc2c(c1)OCO2 (centres undefined) | x | n | n | x | n | x
CC(Oc1ccccc1)C(=O)N1CCC2(CC1)Oc1ccc(F)cc1C(=O)C21CC(c2cccnc2)=NO1 (centres undefined) | n | n | 42.3 | n | n | n
O=C(NCc1ccco1)/C(=C/c1ccc(C(F)(F)F)cc1)c1nc2ccccc2[nH]1 | n | n | n | n | n | n
Nc1ccn(C2OC(COC(=O)C34CC5CC(CC(C5)C3)C4)C(O)C2O)c(=O)n1 (centres undefined) | x | n | n | n | n | x
O=c1oc(-c2ccccc2F)nc2c1cnn2-c1ccccc1 | n | n | n | 51.9 | n | n
S=C(NCCCN1CCOCC1)Nc1ccc(Cl)cc1 | n | 74.5 | n | n | n | n
O=C(CSc1nc(-c2ccccc2)nc2c1Cc1ccccc1O2)Nc1ccccc1 | n | x | x | x | x | n
CCCCC(=O)N(C)c1c(CC)nc2c(OCC=C(C)C)cccn12 | x | n | n | x | n | x
Cc1nc(NC(=O)CSc2nnnn2Cc2ccccc2)sc1C | n | n | n | 85.8 | n | n
COc1cc(/C=C/c2ccc3cccc(O)c3n2)ccc1O | n | 42.8 | n | 66.8 | n | n
O=[N+]([O-])c1ccc(-c2c(O)c3ccccc3c3nc4ccccc4nc23)cc1 | n | n | n | 76.1 | n | n
COc1ccc(C(=O)CNc2ccc(C)cc2C)cc1 | n | 42.8 | n | 79.1 | n | n
SMILES | APJ antag | CXCR6 inh | EBI2 antag | CCR6 antag | HTR2A ag | APJ agonist
Cc1cc(S(=O)(=O)c2ccc(Cl)cc2)nc(S(=O)(=O)c2ccc(Cl)cc2)c1C#N | x | 75.3 | n | x | n | x
COc1ccc(OC(=O)N2C/C(=C/c3ccccc3)C(=O)/C(=C\c3ccccc3)C2)cc1 | x | n | 55.6 | n | n | x
COc1cc(CNC(=O)c2cc(-c3ccc(F)cc3OC)n[nH]2)cc(OC)c1 | x | n | n | x | n | x
CCOc1ccc2nc(COC(=O)c3ccco3)c(C(C)=O)[n+]([O-])c2c1 | n | n | n | n | n | n
CCn1cc(C=C2C(=O)c3ccccc3C2=O)c2ccccc21 | x | n | n | 50.9 | n | x
CC(C)NC(=O)C1(C)CN(S(C)(=O)=O)CC(=O)N1CCCN1CCOCC1 (centres undefined) | x | x | n | x | n | x
OC(c1ccc(F)cc1)c1nc(-c2cc3ccccc3o2)cs1 (centres undefined) | x | n | n | x | n | x
CCN(CC)S(=O)(=O)c1ccc2c(c1)C(=NO)c1cc(S(=O)(=O)N(CC)CC)ccc1-2 | n | n | 50.4 | n | n | n
CC(NC(=O)/C(C#N)=C/c1ccc(Cl)c([N+](=O)[O-])c1)c1ccccc1 (centres undefined) | n | x | x | 92.5 | x | n
CCC(C(=O)OCC(=O)Nc1cc(Cl)ccc1Cl)c1ccccc1 (centres undefined) | 42.0 | n | n | n | n | n
COc1cc(/C=C2\SC(=S)N(NS(=O)(=O)c3ccc(C)cc3)C2=O)cc(OC)c1OC | n | n | n | n | n | n
Cc1ccc(CN2C(=O)C(C)Sc3ccc(C#N)cc32)cc1 (centres undefined) | x | n | n | x | n | x
CCCC(=O)N1CCC1(C)C(=O)Nc1cccc(F)c1 (centres undefined) | x | n | n | x | n | x
O=C(NCc1ccccc1)C(C1CC1)n1c(CSCCOc2ccccc2)nc2ccccc21 (centres undefined) | x | x | n | x | n | x
CCCCC(CC)CN=C(N)NC(N)=NCCCCCCN=C(N)NC(N)=NCC(CC)CCCC (centres undefined) | n | 89.7 | n | 78.6 | 15.3 | n
COc1ccc(-n2nc(C(=O)c3cccs3)cc(-c3nc4ccccc4[nH]3)c2=N)cc1 | n | n | 53.5 | n | n | n
CC(=O)c1ccc(-c2c(CCO)sc3ccccc23)cc1 | x | n | n | x | n | x
Cc1cc(Br)ccc1SCC(=O)N1CCN(S(=O)(=O)c2ccccc2)CC1 | n | n | 82.6 | n | n | n
CCN(CC)c1ccc(-c2nn3c(-c4n[nH]c5c4CCC5)nnc3s2)cc1 | n | n | n | n | 35.0 | n
CC(C)Nc1nc(Nc2ccc(C(N)=O)cc2)c2sccc2n1 | x | n | n | x | n | x
CCn1nnnc1SCC(=O)N1c2ccccc2Sc2ccccc21 | n | n | n | n | n | n
CCC(=O)NCCc1cc2cc(C)c(C)cc2[nH]c1=O | n | n | n | n | n | n
O=C1/C(=C/c2ccccc2)CN(C(=O)CCN2CCOCC2)C/C1=C\c1ccccc1 | x | n | n | 52.6 | n | x
Clc1ccc(-c2cn3c(n2)-c2ccccc2C3)cc1Cl | n | n | 56.7 | n | n | n
O=C(C[C@@H]1C=C[C@H](NC(=O)Cc2ccccn2)[C@@H](CO)O1)NCCc1ccccc1 | x | x | n | x | n | x
CC(=O)OC(C)C1C2=C(C(=O)CC1(C)O)C(=O)c1c(ccc(-c3ccc4c(c3O)C(=O)C3=C(C4=O)C(C(C)OC(C)=O)C(C)(O)CC3=O)c1O)C2=O (centres undefined) | x | n | n | 51.6 | n | x
O=C1CC(=O)OC(c2ccc([N+](=O)[O-])cc2)O1 | x | 50.0 | n | x | n | x
